Activity calls are given as the source filed them. The rule behind the calls is not given here.
Legend:
RAW264.7 [1] = experiment: Antiinflammatory activity in mouse RAW264.7 cells assessed as reduction in LPS-induced TNF-alpha production at 1 nM incubated for 2 hrs prior to LPS challenge measured after 8 hrs by ELISA; type: functional
Summary of the method: (§1)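 RAW 264.7 macrophages were plated at 1×10^5 per well, grown overnight and washed with PBS. Compounds in water (final 1 pM-100 nM, medium with 2% FCS) were added 2 h at 37 °C before E. coli 0111:B4 LPS, 2.5 µg/mL. TNF-α was sampled at 8 h; IL-6 and nitrite (Griess) at 24 h. ELISA was used for cytokines. Values are % of the LPS + medium value in each experiment. Budesonide was the reference. 2-3 experiments, 6 wells per concentration.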

RAW264.7 [2] = experiment: Antiinflammatory activity in mouse RAW264.7 cells assessed as reduction in LPS-induced IL-6 production at 1 nM incubated for 2 hrs prior to LPS challenge measured after 24 hrs by ELISA; type: functional; summary of the method: as §1
RAW264.7 [3] = experiment: Antiinflammatory activity in mouse RAW264.7 cells assessed as reduction in LPS-induced TNF-alpha production at 100 pM incubated for 2 hrs prior to LPS challenge measured after 8 hrs by ELISA; type: functional; summary of the method: as §1
RAW264.7 [4] = experiment: Antiinflammatory activity in mouse RAW264.7 cells assessed as reduction in LPS-induced nitric oxide production at 1 nM incubated for 2 hrs prior to LPS challenge measured after 24 hrs by Griess assay; type: functional; summary of the method: as §1
RAW264.7 [5] = experiment: Antiinflammatory activity in mouse RAW264.7 cells assessed as reduction in LPS-induced IL-6 production at 100 pM incubated for 2 hrs prior to LPS challenge measured after 24 hrs by ELISA; type: functional; summary of the method: as §1
RAW264.7 [6] = experiment: Antiinflammatory activity in mouse RAW264.7 cells assessed as reduction in LPS-induced nitric oxide production at 100 pM incubated for 2 hrs prior to LPS challenge measured after 24 hrs by Griess assay; type: functional; summary of the method: as §1
[7] = Cytotoxicity against mouse RAW264.7 cells assessed as cell viability at 10^-8 M after 24 hrs by MTT assay relative to control; type: cell-based; details: read-out: Activity
Summary of the method: (§2)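 RAW 264.7 cells, seeded at 1×10^4 cells/mL and incubated 24 h, were exposed to compound from 1 pM to 100 nM. Viability was read by MTT (final 0.5 mg/mL, 1 h at 37 °C), with formazan dissolved in DMSO and OD at 570 nm. Results are compared with medium-only cells.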

[8] = Cytotoxicity against mouse RAW264.7 cells assessed as cell viability at 10^-7 M after 24 hrs by MTT assay relative to control; type: cell-based; details: read-out: Activity; summary of the method: as §2
[9] = Cytotoxicity against mouse RAW264.7 cells assessed as cell viability at 10^-9 M after 24 hrs by MTT assay relative to control; type: cell-based; details: read-out: Activity; summary of the method: as §2
[10] = Cytotoxicity against mouse RAW264.7 cells assessed as cell viability at 10^-11 M after 24 hrs by MTT assay relative to control; type: cell-based; details: read-out: Activity; summary of the method: as §2
[11] = Cytotoxicity against mouse RAW264.7 cells assessed as cell viability at 10^-10 M after 24 hrs by MTT assay relative to control; type: cell-based; details: read-out: Activity; summary of the method: as §2
[12] = Cytotoxicity against mouse RAW264.7 cells assessed as cell viability at 10^-12 M after 24 hrs by MTT assay relative to control; type: cell-based; details: read-out: Activity; summary of the method: as §2
RAW264.7 [13] = experiment: Antiinflammatory activity in mouse RAW264.7 cells assessed as reduction in LPS-induced TNF-alpha production at 100 pM to 100 nM incubated for 2 hrs prior to LPS challenge measured after 8 hrs by ELISA; type: functional, cell-based; summary of the method: as §1
RAW264.7 [14] = experiment: Antiinflammatory activity in mouse RAW264.7 cells assessed as reduction in LPS-induced IL-6 production at 100 pM to 100 nM incubated for 2 hrs prior to LPS challenge measured after 24 hrs by ELISA; type: functional, cell-based; summary of the method: as §1
RAW264.7 [15] = experiment: Cytoprotective activity against H2O2-induced oxidative stress in mouse RAW264.7 cells assessed as cell viability at 10 nM incubated for 2 hrs prior to H2O2 addition measured after 24 hrs by MTT assay (reference value: 68 to 72.8%); type: functional; details: read-out: Activity
RAW264.7 [16] = experiment: Cytoprotective activity against H2O2-induced oxidative stress in mouse RAW264.7 cells assessed as decrease in LDH release at 1 pM incubated for 2 hrs prior to H2O2 addition by colorimetric assay relative to control; type: functional; parameters: scale not given: the % may be the effect or the level left
Summary of the method: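 RAW 264.7 cells were seeded and pretreated with compound before H2O2 100 µM, in serum-free medium. Collected medium was centrifuged and incubated with reaction mix 30 min at room temperature. LDH was measured as NADH formation by colorimetric read at 490 nm. n = 8-10 replicates per concentration.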

RAW264.7 [17] = experiment: Cytoprotective activity against H2O2-induced oxidative stress in mouse RAW264.7 cells assessed as cell viability at 100 nM incubated for 2 hrs prior to H2O2 addition measured after 24 hrs by MTT assay (reference value: 68 to 72.8%); type: functional; details: read-out: Activity
RAW264.7 [18] = experiment: Cytoprotective activity against H2O2-induced oxidative stress in mouse RAW264.7 cells assessed as decrease in LDH release at 1 pM incubated for 2 hrs prior to H2O2 addition by colorimetric assay relative to control; parameters: scale not given: the % may be the effect or the level left
RAW264.7 [19] = experiment: Antiinflammatory activity in mouse RAW264.7 cells assessed as reduction in LPS-induced nitric oxide production at 1 pM to 100 nM incubated for 2 hrs prior to LPS challenge measured after 24 hrs by Griess assay; type: functional, cell-based; summary of the method: as §1
RAW264.7 [20] = experiment: Antiinflammatory activity in mouse RAW264.7 cells assessed as reduction in LPS-induced TNF-alpha production at 1 pM to 100 nM incubated for 2 hrs prior to LPS challenge measured after 8 hrs by ELISA; type: functional, cell-based; summary of the method: as §1
RAW264.7 [21] = experiment: Antiinflammatory activity in mouse RAW264.7 cells assessed as reduction in LPS-induced IL6 production at 1 pM to 100 nM incubated for 2 hrs prior to LPS challenge measured after 24 hrs by ELISA; type: functional, cell-based; summary of the method: as §1
Mus musculus [22] = experiment: Antiinflammatory activity in Balb/C mouse assessed as reduction in LPS-induced IL6 production in plasma at 1 umol/kg, sc administered LPS 15 mins post compound treatment measured after 4 hrs by ELISA; type: functional, organism-based
Summary of the method: (§3)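 Male Balb/C mice, 7-8 weeks old, given compound sc (0.1, 1 or 10 µmoles/kg) or saline. LPS 10 mg/kg was given ip 15 min later, and mice were killed 4 h after that. Spleens were homogenized in PBS with protease inhibitor and centrifuged at 14,000 g, 4 °C. Cytokines in plasma and tissue supernatants were measured by ELISA, with protein by BCA. Dexamethasone 5.6 µmoles/kg was the reference. n = 8-10 mice per treatment.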

Mus musculus [23] = experiment: Antiinflammatory activity in Balb/C mouse assessed as reduction in LPS-induced TNF-alpha production in plasma at 1 umol/kg, sc administered LPS 15 mins post compound treatment measured after 4 hrs by ELISA; type: functional, organism-based; summary of the method: as §3
Mus musculus [24] = experiment: Acute toxicity in Balb/C mouse assessed as change in activity at 100 umol/kg, sc measured over 72 hrs; type: organism-based; details: in vivo
Summary of the method: (§4)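 Male Balb/C mice, 24-28 g, groups of 3; single sc injection of compound at 100 μmoles/kg or saline (1 mL/100 g). Food and water intake, body weight and general activity monitored over 72 h against saline-injected animals.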

RAW264.7 [25] = experiment: Cytoprotective activity against H2O2-induced oxidative stress in mouse RAW264.7 cells assessed as decrease in caspase-3 activity at 1 pM incubated for 4 hrs prior to H2O2 addition measured after 90 mins by caspase-GloR reagent-based luminescence assay relative to control; type: functional; parameters: scale not given: the % may be the effect or the level left
Summary of the method: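 RAW 264.7 macrophages were pretreated with compound (1 pM or 1 nM) 4 h before H2O2 100 µM. Medium was replaced with fresh DMEM after 90 min and plates were incubated overnight. Caspase-Glo 3/7 reagent was added and luminescence read after 30 min at room temperature. Mean ± SD, 4-6 replicates.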

Mus musculus [26] = experiment: Antiinflammatory activity in Balb/C mouse assessed as reduction in LPS-induced IL6 production in liver at 0.1 to 10 umol/kg, sc administered LPS 15 mins post compound treatment measured after 4 hrs by ELISA; type: functional, organism-based
Mus musculus [27] = experiment: Antiinflammatory activity in Balb/C mouse assessed as reduction in LPS-induced IL6 production in brain at 0.1 to 10 umol/kg, sc administered LPS 15 mins post compound treatment measured after 4 hrs by ELISA; type: functional, organism-based
Mus musculus [28] = experiment: Acute toxicity in Balb/C mouse assessed as change in food intake at 100 umol/kg, sc measured over 72 hrs; type: organism-based; details: in vivo; summary of the method: as §4
Mus musculus [29] = experiment: Acute toxicity in Balb/C mouse assessed as change in water intake at 100 umol/kg, sc measured over 72 hrs; type: organism-based; details: in vivo; summary of the method: as §4
Mus musculus [30] = experiment: Acute toxicity in Balb/C mouse assessed as change in body weight at 100 umol/kg, sc measured over 72 hrs; type: organism-based; details: in vivo; summary of the method: as §4
Mus musculus [31] = experiment: Antiinflammatory activity in Balb/C mouse assessed as reduction in LPS-induced TNF-alpha production in spleen at 1 umol/kg, sc administered LPS 15 mins post compound treatment measured after 4 hrs by ELISA; type: functional, organism-based; summary of the method: as §3
Mus musculus [32] = experiment: Antiinflammatory activity in Balb/C mouse assessed as reduction in LPS-induced IL6 production in spleen at 1 umol/kg, sc administered LPS 15 mins post compound treatment measured after 4 hrs by ELISA; type: functional, organism-based; summary of the method: as §3

Compound: COC(=O)CCC1CNc2ccccc21 (stereo not drawn)
- Activity (RAW264.7 [1]): Active
- Activity (RAW264.7 [2]): Active
- Activity (RAW264.7 [3]): Active
- Activity (RAW264.7 [4]): Active
- Activity (RAW264.7 [5]): Active
- Activity (RAW264.7 [6]): Active
- viability at 24 h, 0.01 µM [7]: 94.5%
- viability at 24 h, 0.1 µM [8]: 92.9%
- viability at 24 h, 0.001 µM [9]: 97.1%
- viability at 24 h, 1e-05 µM [10]: 93.2%
- viability at 24 h, 0.0001 µM [11]: 96.6%
- viability at 24 h, 1e-06 µM [12]: 99.5%

Compound: CC(C)NCCCN1CCc2cccc(O)c21.Cc1ccc(S(C)(=O)=O)cc1.Cc1ccc(S(C)(=O)=O)cc1
- Activity (RAW264.7 [13]): inactive
- Activity (RAW264.7 [14]): inactive

Compound: c1ccc2c(c1)CCN2 [INDOLINE]
- viability at 0.01 µM (RAW264.7 [15]): 90.4%

Compound: Cl.OCCCN1CCc2ccccc21
- Activity (RAW264.7 [13]): Active
- Activity (RAW264.7 [14]): Active
- Activity (RAW264.7 [16]): 16%
- viability at 0.1 µM (RAW264.7 [17]): 89.8%
- viability at 24 h, 0.01 µM [7]: 92.3%
- viability at 24 h, 0.1 µM [8]: 94.4%
- viability at 24 h, 0.001 µM [9]: 95.1%
- viability at 24 h, 1e-05 µM [10]: 89.9%
- viability at 24 h, 0.0001 µM [11]: 91.6%
- viability at 24 h, 1e-06 µM [12]: 89.5%
- Activity (RAW264.7 [18]): 16%

Compound: COc1ccc2c(c1)CCN2CCC(=O)O
- Activity (RAW264.7 [19]): inactive
- Activity (RAW264.7 [20]): inactive
- Activity (RAW264.7 [21]): inactive
- viability at 0.1 µM (RAW264.7 [17]): 87.1%

Compound: CC(C)NC(=O)CCN1CCc2ccc(F)cc21
- Activity (RAW264.7 [19]): inactive
- Activity (RAW264.7 [20]): inactive
- Activity (RAW264.7 [21]): inactive
- viability at 0.1 µM (RAW264.7 [17]): 86.9%

Compound: COC(=O)CCN1CCc2ccccc21.Cl
- Activity (Mus musculus [22]): Active
- Activity (Mus musculus [23]): Active
- Activity (Mus musculus [24]): Non-Toxic
- Activity (RAW264.7 [25]): 60%
- Activity (Mus musculus [26]): Active
- Activity (Mus musculus [27]): Active
- Activity (Mus musculus [28]): Non-Toxic
- Activity (Mus musculus [29]): Non-Toxic
- Activity (Mus musculus [30]): Non-Toxic
- Activity (RAW264.7 [19]): Active
- Activity (RAW264.7 [20]): Active
- Activity (RAW264.7 [2]): Active
- Activity (RAW264.7 [5]): Active
- Activity (RAW264.7 [16]): 16%
- viability at 0.01 µM (RAW264.7 [15]): 85.9%
- viability at 24 h, 0.01 µM [7]: 91.8%
- viability at 24 h, 0.1 µM [8]: 90.8%
- viability at 24 h, 0.001 µM [9]: 92.6%
- viability at 24 h, 1e-05 µM [10]: 91.5%
- viability at 24 h, 0.0001 µM [11]: 93.3%
- viability at 24 h, 1e-06 µM [12]: 95%
- Activity (Mus musculus [31]): Active
- Activity (Mus musculus [32]): Active
- Activity (RAW264.7 [18]): 16%

Reference: ChEMBL document CHEMBL4177768, “Synthesis and Biological Evaluation of Derivatives of Indoline as Highly Potent Antioxidant and Anti-inflammatory Agents” (J Med Chem, 2018)
